Measurements gathered from unrelated publications.
Compare with care: the assays were run in different laboratories.
Sample: plasma

c1ccc(-c2nc(N3CCC(c4ccccn4)C3)c3ccccc3n2)nc1 (stereo not shown)  MRT(0-t) (female BALB/c mouse; oral, 12.5 mg/kg): 5.1 h
COc1nc(-c2cc(C)c(N[C@@H](C)c3cc(F)cc(F)c3)nn2)ccc1-n1cnc(C)c1  MRT(0-t) (male CD-1 mouse; intravenous, 1 mg/kg, single dose): 3.3 h
CCc1cc(C(=O)NC)c2nccc(N3CCc4c(cc(Cn5ccnc5)cc4-c4cn(C)nc4C(F)(F)F)C3=O)c2c1  MRT(0-inf) (male CD-1 mouse; intravenous, 3 mg/kg): 0.5 h
Cc1cc(NC(=O)c2cccc3cc(-c4cccc5[nH]nc(N)c45)ccc23)ccc1F  MRT(0-inf) (male CD-1 mouse; oral, 10 mg/kg): 3.54 h
Cc1ccc2cncc(N3CCc4c(cc(Cn5ccnc5)cc4-c4cn(C)nc4C(F)(F)F)C3=O)c2c1  MRT(0-inf) (male CD-1 mouse; oral, 50 mg/kg): 3.5 h
COc1ccc2cc(CCC[18F])ccc2c1  MRT (male BALB/c mouse; intravenous): 0.698 h
CCc1cc(OC)c2nccc(N3CCc4c(cc(Cn5ccnc5)cc4-c4cn(C)nc4C(F)(F)F)C3=O)c2c1  MRT(0-inf) (male CD-1 mouse; intravenous, 3 mg/kg): 0.7 h
CC(C)(Nc1nc(-c2ccccn2)nc2ccccc12)c1ccccn1  MRT(0-inf) (female BALB/c mouse; intravenous, 1 mg/kg): 1.2 h
COc1nc(-c2cc(C)c(N[C@@H](C)c3c(F)cc(F)cc3F)nn2)ccc1-n1cnc(C)c1  MRT(0-t) (male CD-1 mouse; intravenous, 1 mg/kg, single dose): 3.3 h
CC1(C)CC[C@]2(C(=O)O)CC[C@]3(C)C(=CC[C@@H]4[C@@]5(C)C[C@@H](O)[C@H](OC(=O)/C=C/c6ccc(O)cc6)C(C)(C)[C@@H]5CC[C@]43C)[C@@H]2C1 (relative stereo)  MRT(0-inf) (mouse; intraperitoneal, 85 µmol/kg, single dose): 11.9 h
